Source: ChEMBL document CHEMBL4842312, “Phenoxazine nucleoside derivatives with a multiple activity against RNA and DNA viruses” (Eur J Med Chem, 2021)
In brackets after ≈: the same amount, converted by molar mass.

Legend:
[1] = system: Human alphaherpesvirus 3; assay: Antiviral activity against Varicella zoster virus assessed as inhibition of viral replication; assay type: functional, organism-based
[2] = system: Human alphaherpesvirus 1; assay: Antiviral activity against Herpes simplex virus 1 infected in HEL cells assessed as reduction in viral plaque formation; assay type: functional
In short: (§1)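 Confluent HEL cultures received 100 CCID50 or 20 PFU of virus, with 2 h adsorption before inoculum removal. Cells were then incubated with compound from 100 μM downward. Cytopathicity or plaques were scored once untreated infected controls reached completion.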

[3] = system: Human alphaherpesvirus 2; assay: Antiviral activity against Herpes simplex virus 2 infected in HEL cells assessed as reduction in viral plaque formation; assay type: functional; in short: as §1
[4] = system: Human alphaherpesvirus 3; assay: Antiviral activity against Varicella zoster virus infected in HEL cells assessed as reduction in viral plaque formation; assay type: functional; in short: as §1
[5] = system: Human betaherpesvirus 5; assay: Antiviral activity against cytomegalovirus infected in HEL cells assessed as reduction in viral plaque formation; assay type: functional
In short: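 Confluent HEL cultures infected with 20 PFU of CMV (AD-169 or Davis), 2 h adsorption, inoculum removed, then compounds added at varying concentrations from 100 μM. Plaques scored once complete in untreated infected controls.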

[6] = system: Human alphaherpesvirus 3; assay: Antiviral activity against thymidine kinase positive Varicella zoster virus; assay type: functional, organism-based; in short: as §1
[7] = system: Human alphaherpesvirus 3; assay: Antiviral activity against thymidine kinase deficient Varicella zoster virus; assay type: functional, organism-based; in short: as §1
[8] = system: Human betaherpesvirus 5; assay: Antiviral activity against Human cytomegalovirus AD169; assay type: functional, organism-based; settings: Human betaherpesvirus 5, AD169; in short: as §1
[9] = system: Human betaherpesvirus 5; assay: Antiviral activity against Human cytomegalovirus Davis; assay type: functional, organism-based; settings: Human betaherpesvirus 5, Davis; in short: as §1
[10] = system: HEL; assay: Cytotoxicity against human HEL cells assessed as reduction in cell viability measured after 3 days by beckman coulter counting method; assay type: cell-based; settings: 72 h, time 3 day
In short: (§2)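 Cells were seeded at 5 × 10³/well, grown 24 h, then exposed to compound from 100 μM downward for 3 days at 37 °C. Cell number was counted with a Coulter counter.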

[11] = Selectivity index, ratio of CC50 for human HEL cells to EC50 for antiviral activity against thymidine kinase positive Varicella zoster virus; assay type: toxicity; settings: read-out: Ratio CC50/EC50
[12] = Selectivity index, ratio of CC50 for human HEL cells to EC50 for antiviral activity against thymidine kinase deficient Varicella zoster virus; assay type: toxicity; settings: read-out: Ratio CC50/EC50
[13] = Selectivity index, ratio of CC50 for human HEL cells to EC50 for Antiviral activity against Human cytomegalovirus AD169; assay type: toxicity; settings: read-out: Ratio CC50/EC50
[14] = Selectivity index, ratio of CC50 for human HEL cells to EC50 for Antiviral activity against Human cytomegalovirus Davis; assay type: toxicity; settings: read-out: Ratio CC50/EC50
[15] = system: Tick-borne encephalitis virus; assay: Antiviral activity against Tick-borne encephalitis virus infected in pig PEK cells assessed as reduction in virus plaque formation preincubated with virus for 1 hr followed by cell infection and measured after 1 hr by crystal violet staining based assay; assay type: functional, organism-based
[16] = system: Powassan virus; assay: Antiviral activity against Powassan virus infected in pig PEK cells assessed as reduction in virus plaque formation preincubated with virus for 1 hr followed by cell infection and measured after 1 hr by crystal violet staining based assay; assay type: functional, organism-based
[17] = Selectivity index, ratio of CC50 for pig PEK cells to EC50 for Antiviral activity against Tick-borne virus encephalitis infected in pig PEK cells; assay type: toxicity, cell-based; settings: read-out: Ratio CC50/EC50
[18] = Selectivity index, ratio of CC50 for pig PEK cells to EC50 for Antiviral activity against Powassan virus infected in pig PEK cells; assay type: toxicity, cell-based; settings: read-out: Ratio CC50/EC50
[19] = Cytotoxicity in pig PEK cells assessed as reduction in cell viability measured after 5 days by resazurin dye based assay; design: species or system Sus scrofa, Kidney; settings: 120 h, time 5 day
In short: (§3)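 Cells (about 10⁵/well, 5% FBS) were added to two-fold compound dilutions (eight concentrations from 100 μM; DMSO control) and held 5 days at 36.5 °C in CO2. Medium was then replaced with resazurin (25 μg/mL) for 4 h and stopped with SDS. Fluorescence was read at Ex 525 / Em 580–640 nm, with background wells without resazurin subtracted. Done in two replicates; CC50 calculated.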

[20] = system: Chikungunya virus; assay: Antiviral activity against Chikungunya virus infected in African green monkey Vero cells assessed as reduction in virus plaque formation preincubated with virus for 1 hr followed by cell infection and measured after 1 hr by crystal violet staining based assay; assay type: functional, organism-based
[21] = Selectivity index, ratio of CC50 for African green monkey Vero cells to EC50 for Antiviral activity against Chikungunya virus infected in African green monkey Vero cells; assay type: toxicity; settings: read-out: Ratio CC50/EC50
[22] = system: Vero; assay: (§4) Cytotoxicity in African green monkey Vero cells assessed as reduction in cell viability measured after 5 days by resazurin dye based assay; settings: chlorocebus sabaeus, vero, 120 h; time 5 day; in short: as §3
[23] = system: Respiratory syncytial virus; assay: Antiviral activity against Respiratory syncytial virus assessed as reduction in virus-induced cytopathic effect by MTS assay; assay type: functional, organism-based; settings: human respiratory syncytial virus
[24] = system: Influenza A virus; assay: Antiviral activity against Influenza A virus (H1N1) infected in MDCK cells assessed as reduction in cytopathic effect preincubated with cells for 1 hrs followed by viral addition and measured after 24 hrs by Reed-Muench method; assay type: functional, organism-based
In short: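 MDCK monolayers were pre-incubated 1 h at 37 °C with 3-fold compound dilutions (from 2 mg/mL DMSO stock), then infected at MOI 1 for 24 h. Supernatant yield was titrated by 10-fold dilutions on fresh MDCK for 72 h. Titre was read by hemagglutination with 1% chicken erythrocytes and calculated by Reed-Muench as TID50 per 100 μL.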

[25] = system: HEp-2; assay: Cytotoxicity in human Hep2 cells assessed as reduction in cell viability measured after 3 days by beckman coulter counting method; assay type: functional; settings: HEp-2, 72 h, time 3 day
In short: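 Hep2 cells seeded at 5 × 10³ cells/well and allowed to grow 24 h, then exposed to compound dilutions starting at 100 μM for 3 days at 37 °C. Cell number measured by Coulter counter.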

[26] = system: MDCK; assay: (§5) Cytotoxicity in dog MDCK cells assessed as reduction in cell viability measured after 3 days by beckman coulter counting method; assay type: cell-based, Canis lupus familiaris; settings: mdck, 72 h, time 3 day; in short: as §2
[27] = system: SARS-CoV-2; assay: Antiviral activity against SARS COV-2 infected in monkey vero cells assessed as reduction in virus-induced cytopathic effect preincubated with virus for 1 hr followed by cell infection and measured after 5 days by microscopic analysis; assay type: functional, organism-based; settings: Severe acute respiratory syndrome coronavirus 2, Vero
[28] = system: Omsk hemorrhagic fever virus; assay: Antiviral activity against Omsk hemorrhagic fever virus infected in pig PEK cells assessed as reduction in virus plaque formation preincubated with virus for 1 hr followed by cell infection and measured after 1 hr by crystal violet staining based assay; assay type: functional, organism-based
[29] = Selectivity index, ratio of CC50 for pig PEK cells to EC50 for Antiviral activity against Omsk hemorrhagic fever virus infected in pig PEK cells; assay type: toxicity, cell-based; settings: read-out: Ratio CC50/EC50
[30] = Selectivity index, ratio of CC50 for dog MDCK cells to EC50 for Influenza A virus (A/California/07/09(H1N1)) infected in MDCK cells; assay type: toxicity, cell-based; settings: read-out: Ratio CC50/EC50
[31] = as §4; settings: chlorocebus sabaeus, Vero cells; time 5 day; in short: as §3
[32] = as §5; assay type: cell-based, Canis lupus familiaris; settings: MDCK cells, time 3 day; in short: as §2
[33] = Selectivity index, ratio of CC50 for human Hep2 cells to EC50 for Respiratory syncytial virus; assay type: toxicity; settings: read-out: Ratio CC50/EC50

Structure (SMILES) | EC50 [6] | EC50 [7] | EC50 [8] | EC50 [9] | CC50 [10] | EC50 [15] | EC50 [16] | selectivity ratio [17] | selectivity ratio [18] | CC50 [19] | EC50 [20] | selectivity ratio [21] | CC50 [22] | EC50 [23] | EC50 [24] | CC50 [25] | CC50 [26] | EC50 [27] | EC50 [28] | selectivity ratio [29] | further results
CCCCCCCc1cc2cn([C@H]3C[C@H](O)[C@@H](CO)O3)c(=O)nc2o1 |  |  |  |  |  |  |  |  |  |  |  |  |  |  |  |  |  |  |  |  | EC50 [1]: 0.027 µM
Cc1cn2c(=O)c3ncn(COC(CO)CO)c3nc2[nH]1 |  |  |  |  |  |  |  |  |  |  |  |  |  |  |  |  |  |  |  |  | MIC [2]: 0.07 µM (≈ 0.0205 µg/mL); MIC [3]: 0.07 µM (≈ 0.0205 µg/mL); MIC [4]: 14.3 µM (≈ 4.19 µg/mL); MIC [5]: 14.3 µM (≈ 4.19 µg/mL)
CCCCCCCCOc1ccc2c(c1)Nc1nc(=O)n([C@H]3C[C@H](O)[C@@H](CO)O3)cc1O2 | 0.42 µM | 15.9 µM | 54.7 µM | 42.3 µM | > 100 µM | 2.8 µM | 1.5 µM | > 35 | > 66 | > 100 µM | 2.5 µM | > 40 | > 100 µM | > 100 µM | 82 µM | > 100 µM | > 100 µM | > 100 µM |  |  | selectivity ratio [11]: > 238; selectivity ratio [12]: > 6; selectivity ratio [13]: > 2; selectivity ratio [14]: > 2
O=c1nc2c(cn1COCCO)Oc1ccccc1N2 | > 100 µM | > 100 µM | > 100 µM | > 100 µM | > 100 µM | 23.6 µM | > 50 µM | > 4 |  | > 100 µM | 28 µM | > 3 | > 100 µM | > 100 µM | 25 µM | > 100 µM | > 100 µM | > 100 µM | 7.2 µM | > 13 | 
CCCCCCCCCCOc1ccc2c(c1)Nc1nc(=O)n([C@H]3C[C@H](O)[C@@H](CO)O3)cc1O2 | 0.68 µM | 15.2 µM | > 100 µM | 10.4 µM | 50.3 µM | 40 µM | 4.4 µM |  | > 22 | > 100 µM |  |  | > 100 µM | > 100 µM | 3.4 µM | > 100 µM | > 100 µM | > 100 µM |  |  | selectivity ratio [12]: 3; selectivity ratio [14]: 5; selectivity ratio [30]: > 29
Cc1cn2c(=O)c3ncn(COCCO)c3nc2[nH]1 |  |  |  |  |  |  |  |  |  |  |  |  |  |  |  |  |  |  |  |  | MIC [2]: 1.52 µM (≈ 0.4 µg/mL); MIC [3]: 1.52 µM (≈ 0.4 µg/mL)
COc1ccc(C(OCCOCn2cc3c(nc2=O)N(C)c2ccccc2O3)(c2ccccc2)c2ccc(OC)cc2)cc1 | > 20 µM | > 20 µM | 48.9 µM | 44.7 µM | > 100 µM | 16 µM | 8 µM | > 6 | > 12 | > 100 µM | 6.1 µM | > 16 | > 100 µM | > 100 µM | 79 µM | > 100 µM | > 100 µM | > 100 µM | 3.1 µM | > 32 | selectivity ratio [13]: > 2; selectivity ratio [14]: > 2
COc1ccc(C(OCCOCn2cc3c(nc2=O)Nc2ccccc2O3)(c2ccccc2)c2ccc(OC)cc2)cc1 | > 100 µM | > 100 µM | > 100 µM | > 100 µM | > 100 µM | 36 µM | 21 µM | > 2 | > 5 | > 100 µM | > 50 µM |  | > 100 µM | > 100 µM | 14 µM | > 100 µM | > 100 µM | > 100 µM | 21.4 µM | > 4 | 
O=c1nc2c(cn1[C@H]1C=C[C@@H](O)C1)Oc1ccccc1N2 | > 100 µM | 64.4 µM | > 20 µM | > 100 µM | > 100 µM |  |  |  |  |  |  |  |  | 11 µM |  | 80 µM |  | > 100 µM |  |  | CC50 at 120 h [31]: > 100 µM; CC50 at 72 h [32]: > 100 µM; selectivity ratio [33]: 7
CN1c2ccccc2Oc2cn(COCCO)c(=O)nc21 | > 100 µM | > 100 µM | > 100 µM | > 100 µM | > 100 µM | 16 µM | 13.5 µM | > 6 | > 7 | > 100 µM | 15 µM | > 6 | > 100 µM | > 100 µM | 33 µM | > 100 µM | > 100 µM | > 100 µM | 4.5 µM | > 22 | 
Nc1nc2c(ncn2COCCO)c(=O)[nH]1 [ACYCLOVIR] |  |  |  |  | > 300 µM |  |  |  |  |  |  |  |  |  |  |  |  |  |  |  | EC50 [1]: 0.009 µM
O=c1[nH]c(=O)n([C@H]2C[C@H](O)[C@@H](CO)O2)cc1/C=C/Br [BRIVUDINE] | 0.034 µM | 0.42 µM |  |  | > 300 µM |  |  |  |  |  |  |  |  |  |  |  |  |  |  |  | EC50 [1]: 3.4 µM
